Residue numbers refer to the chain shown, from its start. Where “and” joins values, the source holds several entries; their conditions need not be identical. Identical values can stand only once.
Columns and labels:
PfCRT 7G8 [1] = biological target: T1, PfCRT 7G8 (Plasmodium falciparum, UniProt W7FI62); experiment: Scintillation proximity assay; type: binding; conditions: for competition of [3H]-Arg binding (in words): 125 nM [3H]-Arg, 1 μM CQ or PPQ, 0.1 μM amodiaquine, 1 mM Arg, Lys or Leu; for EC50: half-maximal binding constant (EC50), isotopic dilution, SPA, nanodiscs, pH 7.5, isotopic dilution of [3H]-CQ or [3H]-PPQ
T1 sequence (W7FI62 1-424): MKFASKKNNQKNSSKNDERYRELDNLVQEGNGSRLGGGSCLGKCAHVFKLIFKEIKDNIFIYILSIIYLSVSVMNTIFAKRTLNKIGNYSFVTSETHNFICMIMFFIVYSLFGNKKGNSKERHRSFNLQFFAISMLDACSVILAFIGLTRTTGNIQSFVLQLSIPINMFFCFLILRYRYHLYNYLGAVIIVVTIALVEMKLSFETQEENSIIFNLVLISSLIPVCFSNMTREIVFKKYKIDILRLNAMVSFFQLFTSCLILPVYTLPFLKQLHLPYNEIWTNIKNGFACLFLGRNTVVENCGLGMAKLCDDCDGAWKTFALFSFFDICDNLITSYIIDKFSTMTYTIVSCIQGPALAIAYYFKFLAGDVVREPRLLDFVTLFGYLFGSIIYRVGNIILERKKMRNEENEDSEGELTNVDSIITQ

PfCRT WT (3D7) = biological target: T2, PfCRT WT (3D7) (Plasmodium falciparum, UniProt Q9N623); experiment: Transport; type: biochemical; conditions: for 1-min uptake, transport in proteoliposomes: 100 nM [3H]-drug, inwardly-directed pH gradient; for transport activity (in words): proteoliposomes
T2 sequence (Q9N623 1-424): T1 sequence (W7FI62 1-424) with S72C, T76K, S220A, D326N, L356I
Method in brief: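 PfCRT proteoliposomes (40 ng protein per assay) are loaded with 100 mM KPi, pH 7.5, and 2 mM β-mercaptoethanol. They are diluted into 100 mM Tris/Mes, pH 5.5, giving an inward pH gradient, with 100 nM [3H]-CQ (5.45 Ci/mmol) or [3H]-PPQ (15 Ci/mmol) for 1 min. Filter mock uptake without liposomes and control-liposome uptake are subtracted. Data come from 2 independent experiments, each with 4 technical replicates.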

PfCRT 7G8 [2] = biological target: T1, PfCRT 7G8; experiment: Equilibrium dialysis binding, PfCRT variant in nanodiscs; conditions: for Bmax, binding at pH 5.5 / Bmax, binding at pH 7.5: equilibrium dialysis
[3] = system: P. falciparum parasites with PfCRT haplotypes/mutations; conditions: cited from earlier work; for Associated Phenotype, mutation C350R: haplotype 7G8+C350R, this study; for Associated Phenotype, mutation C350R / Associated Phenotype, mutation C72S / Associated Phenotype, mutation F145I / Associated Phenotype, mutation G353V / Associated Phenotype, mutation H97Y / Associated Phenotype, mutation I218F / Associated Phenotype, mutation M343L / Associated Phenotype, mutation T93S / Associated Phenotype, mutation A220S / Associated Phenotype, mutation I356T/L / Associated Phenotype, mutation N326S/D / Associated Phenotype, mutation M74I / Associated Phenotype, mutation N75E / Associated Phenotype, mutation Q271E / Associated Phenotype, mutation R371I / Associated Phenotype, mutation K76T: field; for Associated Phenotype, mutation C72S: haplotype 7G8; for Associated Phenotype, mutation C101F: haplotype Dd2+C101F, lab; for Associated Phenotype, mutation F145I: haplotype Dd2+F145I; for Associated Phenotype, mutation G353V: haplotype Dd2+G353V; for Associated Phenotype, mutation H97Y: haplotype Dd2+H97Y; for Associated Phenotype, mutation I218F: haplotype Dd2+I218F; for Associated Phenotype, mutation M343L: haplotype Dd2+M343L; for Associated Phenotype, mutation T93S: haplotype Dd2+T93S; for Associated Phenotype, mutation A220S / Associated Phenotype, mutation I356T/L / Associated Phenotype, mutation N326S/D: haplotype Dd2/7G8; for Associated Phenotype, mutation M74I / Associated Phenotype, mutation N75E / Associated Phenotype, mutation Q271E / Associated Phenotype, mutation R371I: haplotype Dd2; for Associated Phenotype, mutation K76T: haplotype Dd2 and 7G8
[4] = system: P. falciparum 7G8^7G8+F145I parasite line; experiment: Parasite drug susceptibility assay; type: cell-based, Plasmodium falciparum; conditions: for IC50: Plasmodium falciparum, 7G8, 72 h
Method in brief: (§1)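 Asynchronous asexual blood-stage parasites were seeded at 0.3% parasitemia and 1% hematocrit into 2-fold, 10-point test compound dilutions. Incubation was 72 h at 37°C under 5% O2/5% CO2/90% N2. Final parasitemia was read by flow cytometry. IC50 came from nonlinear regression, 4 independent assays in duplicate, with two-tailed Mann-Whitney U tests.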

[5] = system: P. falciparum 7G8^7G8+F145I parasite line; experiment: [3H]-drug accumulation assay in cultured parasites; type: cell-based, Plasmodium falciparum; conditions: 60 min, trophozoites
Method in brief: (§2)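 Sorbitol-synchronized early trophozoites (24–26 h) were magnet-purified and resuspended in bicarbonate-free RPMI 1640 (25 mM HEPES, 10 mM glucose, 0.2 mM hypoxanthine, pH 7.4), counted by hemocytometer. They were mixed with an equal volume of radiolabelled drug (10 nM [3H]-CQ before mixing) for 1 h at 37°C, spun through dibutyl phthalate, then scintillation counted. CAR was internal/external drug, corrected for uninfected erythrocytes, per 10^6 cells at 75 fl; 4–6 assays in duplicate.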

[6] = system: P. falciparum 7G8^7G8 parasite line; experiment: Parasite drug susceptibility assay; type: cell-based, Plasmodium falciparum; conditions: Plasmodium falciparum, 7G8, 72 h
Method in brief: as §1

[7] = system: P. falciparum 7G8^7G8+C350R parasite line; experiment: [3H]-drug accumulation assay in cultured parasites; type: cell-based, Plasmodium falciparum; conditions: 60 min, trophozoites
Method in brief: as §2

PfCRT Dd2 = biological target: T3, PfCRT Dd2 (Plasmodium falciparum, UniProt Q9N623, A220S/I356T/K76T/M74I/N326S/N75E/Q271E/R371I); experiment: Equilibrium dialysis binding, PfCRT variant in nanodiscs; conditions: for Bmax, binding at pH 5.5 / Bmax, binding at pH 7.5: equilibrium dialysis
T3 sequence (Q9N623 1-424 M74I/N75E/K76T/A220S/Q271E/N326S/I356T/R371I): T1 sequence (W7FI62 1-424) with S72C, M74I, N75E, Q271E, D326S, L356T, R371I

[8] = system: P. falciparum 7G8^7G8+C350R parasite line; experiment: Parasite drug susceptibility assay; type: cell-based, Plasmodium falciparum; conditions: Plasmodium falciparum, 7G8, 72 h
Method in brief: as §1

[9] = binding at pH 5.5, equilibrium dialysis, pH 5.5
[10] = binding at pH 7.5, equilibrium dialysis, pH 7.5

| SMILES | competition of [3H]-Arg binding (in words) (PfCRT 7G8 [1]) | EC50 (PfCRT 7G8 [1]) | 1-min uptake, transport in proteoliposomes (PfCRT WT (3D7)) | transport activity (in words) (PfCRT WT (3D7)) | Kd (PfCRT 7G8 [2]; [9]) | Kd (PfCRT 7G8 [2]; [10]) | Bmax, binding at pH 5.5 (PfCRT 7G8 [2]; pH 5.5) | Bmax, binding at pH 7.5 (PfCRT 7G8 [2]; pH 7.5) | Associated Phenotype, mutation C350R [3] | Associated Phenotype, mutation C72S [3] | Associated Phenotype, mutation C101F [3] | Associated Phenotype, mutation F145I [3] | Associated Phenotype, mutation G353V [3] | Associated Phenotype, mutation H97Y [3] | Associated Phenotype, mutation I218F [3] | Associated Phenotype, mutation M343L [3] | Associated Phenotype, mutation T93S [3] | Associated Phenotype, mutation A220S [3] | Associated Phenotype, mutation I356T/L [3] | Associated Phenotype, mutation N326S/D [3] | further results |
| --- | --- | --- | --- | --- | --- | --- | --- | --- | --- | --- | --- | --- | --- | --- | --- | --- | --- | --- | --- | --- | --- |
| CCN(CC)CCCC(C)Nc1ccnc2cc(Cl)ccc12 (stereo not drawn) [CQ, chloroquine] | effectively competed | ~0.3 µM and 0.297 µM | 0.58 ± 0.08 nmol/mg | minimal uptake | 0.21 ± 0.06 µM | 0.28 ± 0.06 µM | 0.40 ± 0.03 mol CQ/mol PfCRT | 0.38 ± 0.02 mol CQ/mol PfCRT | S | R | S | S | S | PPQ-R (CQ-R) | R low | S | PPQ-R (CQ-R) | R | R | R | Associated Phenotype, mutation M74I [3]: R; Associated Phenotype, mutation N75E [3]: R; Associated Phenotype, mutation Q271E [3]: R; Associated Phenotype, mutation R371I [3]: R; Associated Phenotype, mutation K76T [3]: R; IC50 [4]: 0.0073 ± 0.0004 µM; [3H]-CQ CAR (cellular accumulation ratio) ([5]; 5 nM [3H]-CQ): 388.4 ± 38.9; IC50 [6]: 0.083 ± 0.0075 µM; [3H]-CQ CAR (cellular accumulation ratio) ([7]; 5 nM [3H]-CQ): 406.4 ± 22.4; Kd (PfCRT Dd2; [9]): 0.2 ± 0.04 µM; Kd (PfCRT Dd2; [10]): 0.31 ± 0.04 µM; Bmax, binding at pH 5.5 (PfCRT Dd2; pH 5.5): 0.42 ± 0.04 mol CQ/mol PfCRT; Bmax, binding at pH 7.5 (PfCRT Dd2; pH 7.5): 0.38 ± 0.01 mol CQ/mol PfCRT; IC50 [8]: 0.0069 ± 0.0003 µM |
| Clc1ccc2c(N3CCN(CCCN4CCN(c5ccnc6cc(Cl)ccc56)CC4)CC3)ccnc2c1 [PPQ, piperaquine] | effectively competed | ~0.19 µM and 0.19 µM | 0.51 ± 0.04 nmol/mg | Minimal | 0.09 ± 0.02 µM | 0.22 ± 0.04 µM | 0.40 ± 0.01 mol CQ/mol PfCRT | 0.40 ± 0.02 mol CQ/mol PfCRT | R low | S | R | R | R mod. | PPQ-R (CQ-R) | R | R low | PPQ-R (CQ-R) | S | S | S | Associated Phenotype, mutation M74I [3]: S; Associated Phenotype, mutation N75E [3]: S; Associated Phenotype, mutation Q271E [3]: S; Associated Phenotype, mutation R371I [3]: S; Associated Phenotype, mutation K76T [3]: S; fold increase in IC90 compared to the isogenic 7G8 control line ([4]; 72 h growth inhibition): 188 fold; IC50 [4]: 0.0287 ± 0.001 µM; [3H]-PPQ CAR (cellular accumulation ratio) ([5]; 20 nM [3H]-PPQ): 1125.6 ± 59.6; IC50 [6]: 0.0214 ± 0.001 µM; [3H]-PPQ CAR (cellular accumulation ratio) ([7]; 20 nM [3H]-PPQ): 1207.4 ± 119.8; Kd (PfCRT Dd2; [9]): 0.08 ± 0.01 µM; Kd (PfCRT Dd2; [10]): 0.22 ± 0.03 µM; Bmax, binding at pH 5.5 (PfCRT Dd2; pH 5.5): 0.39 ± 0.01 mol CQ/mol PfCRT; Bmax, binding at pH 7.5 (PfCRT Dd2; pH 7.5): 0.39 ± 0.02 mol CQ/mol PfCRT; IC50 [8]: 0.0295 ± 0.0016 µM |

Reference: paper PMC6911266 (Nature, 2019)
